# From ChEMBL document CHEMBL4033800, “Further Developments of the Phenyl-Pyrrolyl Pentane Series of Nonsteroidal Vitamin D Receptor Modulators as Anticancer Agents” (J Med Chem, 2018)
# Test system: not listed separately
# Test: Clearance in Sprague-Dawley rat at 5 mg/kg, iv measured up to 48 hrs post administration by HPLC analysis
# Format: ADME, organism-based
# Conditions: in vivo
# Method in brief: (§1)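 Male Sprague-Dawley rats (180−220 g), 4 per group, dosed at 5 mg/kg i.v., 20 mg/kg i.p. or 20 mg/kg p.o. Parameters given as mean ± SD (n = 4).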
row,clearance,Structure (SMILES)
1,6.83 mL/min,CCn1c(C(=O)NC(C)CO)ccc1C(CC)(CC)c1ccc(OCC(O)C(C)(C)C)c(C)c1 (stereo unspecified)

# Test system: MCF7
# Test: Antiproliferative activity against human MCF7 cells after 48 hrs by MTT assay
# Format: functional, cell-based
# Conditions: MCF7, 48 h
row,IC50,Structure (SMILES)
1,2.8 µM,CCn1c(C(=O)NC(C)CO)ccc1C(CC)(CC)c1ccc(OCC(O)C(C)(C)C)c(C)c1 (stereo unspecified)

# Test system: PC-3
# Test: Antiproliferative activity against human PC3 cells after 48 hrs by MTT assay
# Format: functional, cell-based
# Conditions: PC-3, 48 h
row,IC50,Structure (SMILES)
1,17.4 µM,CCn1c(C(=O)NC(C)CO)ccc1C(CC)(CC)c1ccc(OCC(O)C(C)(C)C)c(C)c1 (stereo unspecified)

# Test system: Caco-2
# Test: Antiproliferative activity against human Caco2 cells after 48 hrs by MTT assay
# Format: functional, cell-based
# Conditions: Caco-2, 48 h
row,IC50,Structure (SMILES)
1,> 50 µM,CCn1c(C(=O)NC(C)CO)ccc1C(CC)(CC)c1ccc(OCC(O)C(C)(C)C)c(C)c1 (stereo unspecified)

# Test system: L02
# Test: Antiproliferative activity against human L02 cells after 48 hrs by MTT assay
# Format: cell-based
# Conditions: L02, 48 h
row,Structure (SMILES),IC50
1,CCn1c(C(=O)NC(C)CO)ccc1C(CC)(CC)c1ccc(OCC(O)C(C)(C)C)c(C)c1 (stereo unspecified),17.4 µM

# Target: T1, Vitamin D3 receptor (Homo sapiens, UniProt P11473)
# T1 sequence (P11473 whole entry): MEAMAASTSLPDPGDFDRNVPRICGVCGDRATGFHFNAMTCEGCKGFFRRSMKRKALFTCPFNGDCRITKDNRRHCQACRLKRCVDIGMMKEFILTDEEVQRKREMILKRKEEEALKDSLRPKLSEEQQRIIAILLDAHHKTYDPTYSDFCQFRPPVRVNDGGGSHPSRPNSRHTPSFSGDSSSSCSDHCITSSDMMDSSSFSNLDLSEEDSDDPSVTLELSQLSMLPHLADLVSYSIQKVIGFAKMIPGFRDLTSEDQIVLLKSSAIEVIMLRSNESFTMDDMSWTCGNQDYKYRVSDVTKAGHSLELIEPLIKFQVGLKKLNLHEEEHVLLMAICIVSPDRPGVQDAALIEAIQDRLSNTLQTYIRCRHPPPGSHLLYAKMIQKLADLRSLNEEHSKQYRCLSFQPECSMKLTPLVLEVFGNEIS
# Test: Displacement of fluormone VDR red from human full length VDR after 4 hrs by fluorescence polarization assay
# Conditions: not given
row,IC50,Structure (SMILES)
1,0.228 µM,CCn1c(C(=O)NC(C)CO)ccc1C(CC)(CC)c1ccc(OCC(O)C(C)(C)C)c(C)c1 (stereo unspecified)

# Test system: MCF7
# Test: Induction of cell cycle arrest in human MCF7 cells assessed as accumulation at G0/G1 phase at 1 uM after 24 hrs by propidium iodide-staining based flow cytometry (reference value: 56.03%)
# Format: functional
# Conditions: not given
row,Structure (SMILES),Activity
1,CCn1c(C(=O)NC(C)CO)ccc1C(CC)(CC)c1ccc(OCC(O)C(C)(C)C)c(C)c1 (stereo unspecified),63.03%

# Test system: MCF7
# Test: Induction of cell cycle arrest in human MCF7 cells assessed as accumulation at G2/M phase at 1 uM after 24 hrs by propidium iodide-staining based flow cytometry (reference value: 12.41%)
# Format: functional
# Conditions: not given
row,Structure (SMILES),Activity
1,CCn1c(C(=O)NC(C)CO)ccc1C(CC)(CC)c1ccc(OCC(O)C(C)(C)C)c(C)c1 (stereo unspecified),12.52%

# Test system: MCF7
# Test: Induction of cell cycle arrest in human MCF7 cells assessed as accumulation at S phase at 1 uM after 24 hrs by propidium iodide-staining based flow cytometry (reference value: 31.55%)
# Format: functional
# Conditions: not given
row,Structure (SMILES),Activity
1,CCn1c(C(=O)NC(C)CO)ccc1C(CC)(CC)c1ccc(OCC(O)C(C)(C)C)c(C)c1 (stereo unspecified),24.45%

# Test system: MCF7
# Test: Induction of apoptosis in human MCF7 cells assessed as viable cells at 1 uM after 24 hrs by Annexin V-FITC/propidium iodide-staining based flow cytometry (reference value: 98.2%)
# Format: functional
# Conditions: MCF7, 24 h, read-out: Activity
row,Structure (SMILES),viability at 1 µM
1,CCn1c(C(=O)NC(C)CO)ccc1C(CC)(CC)c1ccc(OCC(O)C(C)(C)C)c(C)c1 (stereo unspecified),89.5%

# Test system: MCF7
# Test: Induction of apoptosis in human MCF7 cells assessed as early apoptotic cells at 1 uM after 24 hrs by Annexin V-FITC/propidium iodide-staining based flow cytometry (reference value: 1.74%)
# Format: functional
# Conditions: not given
row,Structure (SMILES),Activity
1,CCn1c(C(=O)NC(C)CO)ccc1C(CC)(CC)c1ccc(OCC(O)C(C)(C)C)c(C)c1 (stereo unspecified),7.58%

# Test system: MCF7
# Test: Induction of apoptosis in human MCF7 cells assessed as late apoptotic cells at 1 uM after 24 hrs by Annexin V-FITC/propidium iodide-staining based flow cytometry (reference value: 0.062%)
# Format: functional
# Conditions: not given
row,Structure (SMILES),Activity
1,CCn1c(C(=O)NC(C)CO)ccc1C(CC)(CC)c1ccc(OCC(O)C(C)(C)C)c(C)c1 (stereo unspecified),2.78%

# Test system: MCF7
# Test: Induction of apoptosis in human MCF7 cells assessed as necrotic cells at 1 uM after 24 hrs by Annexin V-FITC/propidium iodide-staining based flow cytometry (reference value: 0.031%)
# Format: functional
# Conditions: not given
row,Structure (SMILES),Activity
1,CCn1c(C(=O)NC(C)CO)ccc1C(CC)(CC)c1ccc(OCC(O)C(C)(C)C)c(C)c1 (stereo unspecified),0.15%

# Test system: not listed separately
# Test: AUC in Sprague-Dawley rat at 5 mg/kg, iv measured up to 48 hrs post administration by HPLC analysis
# Format: ADME, organism-based
# Set-up: dose 5 mg/kg, time < 48 hr, route intravenous
# Conditions: in vivo
# Method in brief: as §1
row,AUC at 48 h,Structure (SMILES)
1,13400 ng·h/mL,CCn1c(C(=O)NC(C)CO)ccc1C(CC)(CC)c1ccc(OCC(O)C(C)(C)C)c(C)c1 (stereo unspecified)

# Test system: not listed separately
# Test: Half life in Sprague-Dawley rat at 5 mg/kg, iv by HPLC analysis
# Format: ADME, organism-based
# Conditions: in vivo
# Method in brief: as §1
row,half-life,Structure (SMILES)
1,2.44 h,CCn1c(C(=O)NC(C)CO)ccc1C(CC)(CC)c1ccc(OCC(O)C(C)(C)C)c(C)c1 (stereo unspecified)

# Test system: not listed separately
# Test: MRT in Sprague-Dawley rat at 5 mg/kg, iv by HPLC analysis
# Format: ADME, organism-based
# Conditions: in vivo
# Method in brief: as §1
row,MRT,Structure (SMILES)
1,2.82 h,CCn1c(C(=O)NC(C)CO)ccc1C(CC)(CC)c1ccc(OCC(O)C(C)(C)C)c(C)c1 (stereo unspecified)

# Test system: not listed separately
# Test: AUC in Sprague-Dawley rat at 20 mg/kg, ip measured up to 48 hrs post administration by HPLC analysis
# Format: ADME, organism-based
# Set-up: time < 48 hr, dose 20 mg/kg, route intraperitoneal
# Conditions: in vivo
# Method in brief: as §1
row,AUC at 48 h,Structure (SMILES)
1,24800 ng·h/mL,CCn1c(C(=O)NC(C)CO)ccc1C(CC)(CC)c1ccc(OCC(O)C(C)(C)C)c(C)c1 (stereo unspecified)

# Test system: not listed separately
# Test: Half life in Sprague-Dawley rat at 20 mg/kg, ip by HPLC analysis
# Format: ADME, organism-based
# Conditions: in vivo
# Method in brief: as §1
row,half-life,Structure (SMILES)
1,3.96 h,CCn1c(C(=O)NC(C)CO)ccc1C(CC)(CC)c1ccc(OCC(O)C(C)(C)C)c(C)c1 (stereo unspecified)

# Test system: not listed separately
# Test: MRT in Sprague-Dawley rat at 20 mg/kg, ip by HPLC analysis
# Format: ADME, organism-based
# Conditions: in vivo
# Method in brief: as §1
row,MRT,Structure (SMILES)
1,8.15 h,CCn1c(C(=O)NC(C)CO)ccc1C(CC)(CC)c1ccc(OCC(O)C(C)(C)C)c(C)c1 (stereo unspecified)

# Test system: not listed separately
# Test: Clearance in Sprague-Dawley rat at 20 mg/kg, ip by HPLC analysis
# Format: ADME, organism-based
# Conditions: in vivo
# Method in brief: as §1
row,CL/F,Structure (SMILES)
1,13.5 mL/min,CCn1c(C(=O)NC(C)CO)ccc1C(CC)(CC)c1ccc(OCC(O)C(C)(C)C)c(C)c1 (stereo unspecified)

# Test system: not listed separately
# Test: Bioavailability in Sprague-Dawley rat at 20 mg/kg, ip measured up to 48 hrs after administration by HPLC analysis
# Format: ADME, organism-based
# Conditions: in vivo
# Method in brief: as §1
row,bioavailability,Structure (SMILES)
1,46.2%,CCn1c(C(=O)NC(C)CO)ccc1C(CC)(CC)c1ccc(OCC(O)C(C)(C)C)c(C)c1 (stereo unspecified)

# Test system: not listed separately
# Test: AUC in Sprague-Dawley rat at 20 mg/kg, po measured up to 48 hrs post administration by HPLC analysis
# Format: ADME, organism-based
# Set-up: time < 48 hr, dose 20 mg/kg, route oral
# Conditions: in vivo
# Method in brief: as §1
row,AUC at 48 h,Structure (SMILES)
1,13500 ng·h/mL,CCn1c(C(=O)NC(C)CO)ccc1C(CC)(CC)c1ccc(OCC(O)C(C)(C)C)c(C)c1 (stereo unspecified)

# Test system: not listed separately
# Test: Half life in Sprague-Dawley rat at 20 mg/kg, po by HPLC analysis
# Format: ADME, organism-based
# Conditions: in vivo
# Method in brief: as §1
row,half-life,Structure (SMILES)
1,6.89 h,CCn1c(C(=O)NC(C)CO)ccc1C(CC)(CC)c1ccc(OCC(O)C(C)(C)C)c(C)c1 (stereo unspecified)

# Test system: not listed separately
# Test: MRT in Sprague-Dawley rat at 20 mg/kg, po by HPLC analysis
# Format: ADME, organism-based
# Conditions: in vivo
# Method in brief: as §1
row,MRT,Structure (SMILES)
1,10.8 h,CCn1c(C(=O)NC(C)CO)ccc1C(CC)(CC)c1ccc(OCC(O)C(C)(C)C)c(C)c1 (stereo unspecified)

# Test system: not listed separately
# Test: Clearance in Sprague-Dawley rat at 20 mg/kg, po by HPLC analysis
# Format: ADME, organism-based
# Conditions: in vivo
# Method in brief: as §1
row,CL/F,Structure (SMILES)
1,25 mL/min,CCn1c(C(=O)NC(C)CO)ccc1C(CC)(CC)c1ccc(OCC(O)C(C)(C)C)c(C)c1 (stereo unspecified)

# Test system: not listed separately
# Test: Oral bioavailability in Sprague-Dawley rat at 20 mg/kg measured up to 48 hrs after administration by HPLC analysis
# Format: ADME, organism-based
# Conditions: in vivo
# Method in brief: as §1
row,bioavailability,Structure (SMILES)
1,25.2%,CCn1c(C(=O)NC(C)CO)ccc1C(CC)(CC)c1ccc(OCC(O)C(C)(C)C)c(C)c1 (stereo unspecified)
